According to ChEMBL document CHEMBL1789904, “Imaging of Plasmodium liver stages to drive next-generation antimalarial drug discovery” (Science, 2011):

Test system: Plasmodium yoelii
Assay: NOVARTIS: Antimalarial liver stage activity measured as reduction in Plasmodium yoelii schizont area in HepG2-A16-CD81 cells by immuno-fluorescence, and median schizont size at 10uM compound concentration
Assay type: functional, organism-based
Conditions: for IC50: Plasmodium yoelii, HepG2-A16-CD81
How it was run: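 Host and parasite nuclei stained with Hoechst 33342, parasites with αPyHSP70 antibody; 25 images per well by high-content imaging; median parasite (schizont) area measured by automated image analysis, ~50 schizonts per experiment, two or more independent experiments.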

SMILES: Oc1c(CN2CCN(Cc3ccc4cccnc4c3O)CC2)ccc2cccnc12
- Schizont size: 21.19 um
- IC50: 96.6 nM

SMILES: COc1cccc(NC(=O)c2ccc(NCCCN3CC(C)CC(C)C3)c([N+](=O)[O-])c2)c1 (stereo not drawn)
- Schizont size: 87.57 um
- IC50: 437 nM

SMILES: CCOC(=O)c1cnc2ccc(OC)cc2c1NCc1cccs1
- Schizont size: 31.63 um
- IC50: 193 nM

SMILES: CCOc1ccc(Nc2nc(NCc3ccco3)c3ccccc3n2)cc1
- Schizont size: 75.78 um
- IC50: 105 nM

SMILES: CCCCOc1ccc(N(C(C)=O)C2=C(N3CCOCC3)C(=O)c3ccccc3C2=O)cc1
- Schizont size: 74.84 um
- IC50: 1790 nM

SMILES: CC(C)(C)C1CCc2[nH]c3ccccc3c(=O)c2C1 (stereo not drawn)
- Schizont size: 22.13 um
- IC50: 98.3 nM

SMILES: CC(=O)Nc1cccc(-c2cncc(-c3ccc(C(=O)O)cc3)n2)c1
- IC50: > 10000 nM

SMILES: CCCCCc1c(C)c(C#N)c2nc3ccccc3n2c1NCCN(CC)CC
- Schizont size: 74 um
- IC50: 702 nM

SMILES: CCC[n+]1cccc2ccc3cccnc3c21
- Schizont size: 43.42 um
- IC50: 903 nM

SMILES: COC(OC)C(C)=NNC(N)=S
- Schizont size: 78.8 um
- IC50: 4.93 nM

SMILES: COC(=O)c1cc(NC(=S)NC(=O)c2c(OC)cccc2OC)cc(C(=O)OC)c1
- Schizont size: 216.06 um
- IC50: > 10000 nM

SMILES: Cc1ccc(-c2cc(C(=O)OCC(=O)c3cccc([N+](=O)[O-])c3)c3cc(C)ccc3n2)cc1
- Schizont size: 180.05 um
- IC50: > 10000 nM

SMILES: CC1(C)C2CCC(C2)C1(C)NC(=S)NN=Cc1ccccn1 (stereo not drawn)
- Schizont size: 28.29 um
- IC50: 17.4 nM

SMILES: CCOC(=O)c1c(NC(C)=O)sc2c1CCN(C(C)C)C2
- Schizont size: 93.21 um
- IC50: 3010 nM

SMILES: COc1cccc(NC(=O)Cn2c(C)c(C#N)c3ccccc32)c1
- Schizont size: 134.12 um
- IC50: > 9960 nM

SMILES: CC(=O)Nc1ccc(-c2nc(-c3ccc(Oc4ccc(-c5[nH]c(-c6ccc(NC(C)=O)cc6)nc5-c5ccccc5)cc4)cc3)c(-c3ccccc3)[nH]2)cc1
- Schizont size: 112.31 um
- IC50: > 3730 nM

SMILES: c1ccc(OCCOc2ccc(Nc3ccnc4cc5ccccc5cc34)cc2)cc1
- Schizont size: 18.06 um
- IC50: 67.5 nM

SMILES: Cc1ccc(CSCc2ccc(C(=O)NC3CC3)o2)cc1
- Schizont size: 25.36 um
- IC50: 47.3 nM

SMILES: CCC(C)(C)c1ccc(OCCOCC[n+]2ccccc2)c(C(C)(C)CC)c1.[Cl-]
- Schizont size: 13.88 um
- IC50: 96.2 nM

SMILES: CCC1CN2CCc3cc(OC)c(OC)cc3C2CC1CC1NCCc2cc(OC)c(OC)cc21.Cl (stereo not drawn)
- Schizont size: 13.78 um
- IC50: 80.2 nM

SMILES: Cc1[nH]c2ccccc2c(=O)c1Br
- Schizont size: 29.43 um
- IC50: 214 nM

SMILES: CC1(C)N=C(N)N=C(N)N1c1ccc(Oc2ccc(Cl)cc2)c(Cl)c1.Cl
- Schizont size: 27.76 um
- IC50: 73 nM

SMILES: CCN1CCN(c2cc(C)c3cc(NC(=O)c4cc(OC)cc(OC)c4)ccc3n2)CC1
- Schizont size: 113.77 um
- IC50: 3740 nM

SMILES: C=CCc1c(C)nc2ccc(Br)cc2c1O
- Schizont size: 32.46 um
- IC50: 181 nM

SMILES: CCCCCCCn1c2c(c(=N)c3ccccc31)CCC2.I
- Schizont size: 23.59 um
- IC50: 76.5 nM

SMILES: O=C(c1ccc2nc(N3CCCCC3)sc2c1)N1CCN(Cc2ccc3c(c2)OCO3)CC1
- Schizont size: 168.67 um
- IC50: > 9220 nM

SMILES: CCOc1ccc(NC(=O)C(C)Sc2nc3ccccc3[nH]2)cc1 (stereo not drawn)
- Schizont size: 194.87 um
- IC50: > 10000 nM

SMILES: CN1C(=O)N(C)C(NNC(N)=S)C1NNC(N)=S (stereo not drawn)
- Schizont size: 117.53 um
- IC50: 15 nM

SMILES: FC(F)(F)c1ccccc1NC(=S)N1CCCN(c2nc3ccc(Cl)cc3s2)CC1
- Schizont size: 91.85 um
- IC50: 1620 nM

SMILES: Cc1ccnc(NC(c2ccc3ccccc3c2)c2ccc3cccnc3c2O)c1 (stereo not drawn)
- Schizont size: 26.72 um
- IC50: 556 nM

SMILES: CCCCc1c(CCC)c(=N)c2ccccc2n1C.I
- Schizont size: 58.14 um
- IC50: 244 nM

SMILES: COc1cccc(-c2cncc(-c3cncc(OC)c3)n2)c1
- IC50: > 10000 nM

SMILES: O=C(NC1CC1)C1CCN(c2cccc3c2C(=O)N(Cc2cccc(C(F)(F)F)c2)C3=O)CC1
- Schizont size: 24.01 um
- IC50: 29.3 nM

SMILES: c1ccc(-c2csc(Nc3nc4cc5c(cc4s3)OCO5)n2)nc1
- Schizont size: 34.44 um
- IC50: 78.9 nM

SMILES: N#Cc1c2c(c(N3CCN(Cc4ccccc4)CC3)n3c1nc1ccccc13)CCC2
- Schizont size: 241.42 um
- IC50: > 10000 nM

SMILES: CC1(C)N=C(N)N=C(N)N1c1ccccc1.Cl
- Schizont size: 37.05 um
- IC50: 100 nM

SMILES: Cc1ccc(NC(=O)C2C3C=CC4(O3)C2C(=O)N(CCCN2CCOCC2)C4C(=O)NC2CCCC(C)C2C)cc1Cl.Cl (stereo not drawn)
- Schizont size: 196.54 um
- IC50: > 10000 nM

SMILES: [Cl-].c1ccc(Cc2cc[n+](Cc3ccccc3)cc2)cc1
- Schizont size: 127.34 um
- IC50: 4520 nM

SMILES: COc1ccc2[nH]c(SCC(=O)Nc3cccc(NC(=O)CSc4nc5cc(OC)ccc5[nH]4)n3)nc2c1
- Schizont size: 180.05 um
- IC50: > 9290 nM

SMILES: Cl.Clc1cccc(Nc2nc(NCc3ccco3)c3ccccc3n2)c1
- Schizont size: 36.64 um
- IC50: 383 nM

SMILES: Cc1ccc(-c2cn3c([n+]2-c2ccc(C)cc2)CCCCC3)cc1
- Schizont size: 27.24 um
- IC50: 146 nM

SMILES: Cc1oc2c(c1C(=O)NC1CCS(=O)(=O)C1)C(=O)c1ccccc1C2=O (stereo not drawn)
- Schizont size: 17.54 um
- IC50: 2.29 nM

SMILES: CCOC(=O)C1=C(C)NC2=C(C(=O)C(C(=O)OCC)C(c3ccccc3OC)C2)C1c1ccc([N+](=O)[O-])cc1 (stereo not drawn)
- Schizont size: 76.3 um
- IC50: 335 nM

SMILES: COc1ccccc1Nc1nc(NCc2ccccc2)c2ccccc2n1.Cl
- Schizont size: 40.29 um
- IC50: 91.3 nM

SMILES: Cc1nc2c(C)cccc2c(O)c1CC=C(Cl)Cl
- Schizont size: 31.21 um
- IC50: 169 nM

SMILES: Cc1cccc(NC(=S)NC2CC3CCCC(C2)N3CCc2ccccc2)c1 (stereo not drawn)
- Schizont size: 67.74 um
- IC50: 277 nM

SMILES: Fc1ccc(-c2cn3c([n+]2-c2ccccc2)SCC3)cc1.[Br-]
- Schizont size: 131.2 um
- IC50: > 4300 nM

SMILES: CCCC1(CCC)NC(=S)N(c2ccc(C)c(C)c2)N1
- Schizont size: 233.59 um
- IC50: > 10000 nM

SMILES: O=C(C1CC1)N1CCc2cc(Br)cc(S(=O)(=O)N3CCCC3)c21
- Schizont size: 164.5 um
- IC50: > 10000 nM

SMILES: O=C1CC(c2ccccc2)CC2=C1C(c1ccccc1[N+](=O)[O-])Nc1ccccc1N2 (stereo not drawn)
- Schizont size: 201.65 um
- IC50: > 10000 nM

SMILES: Cn1ncnc2c(=O)n(C)c(=O)nc1-2
- Schizont size: 12.53 um
- IC50: 103 nM

SMILES: COc1cccc(C(=O)NC(c2ccccc2OC)c2cc(Cl)c3cccnc3c2O)c1 (stereo not drawn)
- Schizont size: 20.25 um
- IC50: 544 nM

SMILES: CCc1ccccc1NC(C)=O
- Schizont size: 188.81 um
- IC50: > 10000 nM

SMILES: COc1ccc2nc(C)cc(Nc3ccc(Cl)c(Cl)c3)c2c1
- Schizont size: 39.25 um
- IC50: 438 nM

SMILES: CCOC(=O)c1ccc(NCc2c(C)[nH]c3ccccc3c2=O)cc1
- Schizont size: 18.27 um
- IC50: 137 nM

SMILES: Br.Cc1ccnc(Nc2nc(-c3ccccn3)cs2)c1
- Schizont size: 19.21 um
- IC50: 95.6 nM

SMILES: COC(=O)C1=CNC=C(C(=O)OC)C1c1cc(OC)c(OC)c(OC)c1
- Schizont size: 216.47 um
- IC50: > 10000 nM

SMILES: CCN(c1ccccc1)S(=O)(=O)c1ccc(F)c(C(=O)Nc2c(C)cccc2C)c1
- Schizont size: 234.32 um
- IC50: > 10000 nM

SMILES: Cl.OCCNc1nc(Nc2ccc(F)cc2)nc2ccccc12
- Schizont size: 91.12 um
- IC50: 136 nM

SMILES: Cc1ccc(-c2cc3nc4c(c(O)n3n2)CCCC4)cc1
- Schizont size: 26.41 um
- IC50: 75.3 nM

SMILES: CCCCCCN(C(=O)COc1ccccc1)C(CC)c1nc2ccccc2c(=O)n1-c1cccc(Cl)c1 (stereo not drawn)
- IC50: > 10000 nM

SMILES: CCOC(=O)C1=C(C)NC2=C(C(=O)C(C(=O)OCC)C(c3cccc(OC)c3)C2)C1c1cc(OC)c(OC)c(OC)c1 (stereo not drawn)
- Schizont size: 109.59 um
- IC50: 232 nM

SMILES: CCCc1c(C)nc2ccccc2c1O
- Schizont size: 34.55 um
- IC50: 279 nM

SMILES: CC[n+]1c(/C=C/C=C2\N(C)c3ccccc3C2(C)C)n(-c2ccccc2)c2cc(Cl)ccc21
- Schizont size: 12.53 um
- IC50: 13.6 nM

SMILES: N#CC1=C(N)Oc2c3c(c4ccccc4c2C1c1ccc(F)cc1)C(c1ccc(F)cc1)C(C#N)=C(N)O3 (stereo not drawn)
- Schizont size: 105.63 um
- IC50: 3930 nM

SMILES: CCOc1ccc(Nc2nc(NCc3ccccc3)c3ccccc3n2)cc1.Cl
- Schizont size: 23.69 um
- IC50: 480 nM

SMILES: CCCN(CCC)CCCNc1ccc(C(=O)Nc2ccc(C)c(F)c2)cc1[N+](=O)[O-]
- Schizont size: 83.5 um
- IC50: 646 nM

SMILES: CCCCSc1oc(C)nc1[P+](c1ccccc1)(c1ccccc1)c1ccccc1
- Schizont size: 22.13 um
- IC50: 82.1 nM

SMILES: CCCCOc1ccc(C2C3CCCC=C3C(C#N)=C(N)C2(C#N)C#N)cc1 (stereo not drawn)
- Schizont size: 213.66 um
- IC50: > 10000 nM

SMILES: CCc1noc(C)c1C(=O)NCCN1Cc2ccccc2OC(c2ccsc2)C1 (stereo not drawn)
- Schizont size: 227.75 um
- IC50: > 10000 nM

SMILES: CCCCN1C=CC=C/C1=C\c1sc2ccccc2[n+]1CC
- Schizont size: 18.47 um
- IC50: 10.9 nM

SMILES: COc1ccccc1CNC(=O)c1nn(-c2ccc(Cl)cc2)c(=O)c2ccccc12
- IC50: > 10000 nM

SMILES: Cc1nc2ccccc2c(=O)n1-c1ccc([N+](=O)[O-])cc1
- Schizont size: 246.01 um
- IC50: > 10000 nM

SMILES: CCOC(=O)c1c(CNC)n(C)c2cc(Br)c(O)cc12.O=CO.O=CO
- Schizont size: 175.56 um
- IC50: > 10000 nM

SMILES: CCC(C)(C)c1ccc(OCCCC[n+]2cccc(C)c2C)c(C(C)(C)CC)c1.[Br-]
- Schizont size: 12.53 um
- IC50: 45.5 nM

SMILES: O=C(c1ccc([N+](=O)[O-])cc1)c1ccc(Cl)c(Cl)c1
- Schizont size: 109.39 um
- IC50: 1640 nM

SMILES: CC1(C)N=C(N)N=C(N)N1c1ccc(I)cc1.Cl
- Schizont size: 33.82 um
- IC50: 10 nM

SMILES: CCCc1nc2ccc(NC(=O)c3ccccc3F)cc2c(=O)n1Cc1ccc(-c2ccccc2)cc1
- IC50: 1730 nM

SMILES: O=C1Nc2ccccc2C12Nc1ccccc1-c1nc3ccccc3n12 (stereo not drawn)
- Schizont size: 165.43 um
- IC50: > 10000 nM
